Activity calls are given as the source filed them. The rule behind the calls is not given here.
Key:
[1] = tested on: MGC-803; test: Cytotoxicity against human MGC803 cells assessed as inhibition of cell viability after 48 hrs by MTT assay; type: functional, cell-based; conditions: MGC-803, 48 h
Summary of the method: (§1)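 Cells grown in RPMI 1640 with 10% FBS, penicillin and streptomycin at 37 °C under 5% CO2. After 24 h, medium replaced with medium containing various concentrations. Exposure 48 h, then MTT read-out at 570 nm. IC50 is the concentration giving 50% proliferation inhibition, from dose-response curves; mean ± SD of three independent experiments.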

[2] = tested on: ECa-109 cell line; test: Cytotoxicity against human EC109 cells assessed as inhibition of cell viability after 48 hrs by MTT assay; type: functional, cell-based; conditions: ECa-109, 48 h; summary of the method: as §1
[3] = tested on: PC-3; test: Cytotoxicity against human PC3 cells assessed as inhibition of cell viability after 48 hrs by MTT assay; type: functional, cell-based; conditions: for IC50: PC-3, 48 h; summary of the method: as §1
[4] = tested on: PC-3; test: Cell cycle arrest in human PC3 cells assessed as accumulation at S phase at 2.5 uM after 48 hrs by propidium iodide staining-based flow cytometric method (reference value: 26.54%); type: functional
[5] = tested on: PC-3; test: Induction of apoptosis in human PC3 cells assessed as early apoptotic cells at 0.1 uM after 48 hrs by annexin V-FITC/propidium iodide staining-based flow cytometric method (reference value: 4.7%); type: functional
[6] = tested on: PC-3; test: Cell cycle arrest in human PC3 cells assessed as accumulation at G1 phase at 0.1 uM after 48 hrs by propidium iodide staining-based flow cytometric method (reference value: 54.65%); type: functional
[7] = tested on: PC-3; test: Cell cycle arrest in human PC3 cells assessed as accumulation at G2 phase at 0.5 uM after 48 hrs by propidium iodide staining-based flow cytometric method (reference value: 18.31%); type: functional
[8] = tested on: PC-3; test: Downregulation of cyclin D1 levels in human PC3 cells after 48 hrs by Western blot method; type: functional, cell-based
Summary of the method: (§2)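 PC-3 cells treated 48 h at 0, 0.1, 0.5 or 2.5 μM, then lysed in RIPA buffer with protease inhibitors. Protein measured by BCA, separated by SDS-PAGE, transferred to nitrocellulose, blocked in 5% milk, probed overnight at 4 °C for cyclin D1, CDK4, cyclin A and cyclin B1, detected by ECL. Bands quantified; three independent experiments.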

[9] = tested on: PC-3; test: Induction of apoptosis in human PC3 cells assessed as early apoptotic cells at 0.5 uM after 48 hrs by annexin V-FITC/propidium iodide staining-based flow cytometric method (reference value: 4.7%); type: functional
[10] = tested on: PC-3; test: Downregulation of p38 levels in human PC3 cells after 48 hrs by Western blot analysis; type: functional, cell-based
Summary of the method: (§3)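 PC-3 cells exposed 48 h to 0, 0.1, 0.5 or 2.5 μM. RIPA lysates, BCA protein assay, SDS-PAGE, nitrocellulose transfer, 5% milk block, primary antibodies overnight at 4 °C against p-ERK, p-c-Jun, c-Myc, p38 and p-p38, secondary 1:5000 for 2 h, ECL detection. Levels quantified from three independent experiments.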

[11] = biological target: Myc proto-oncogene protein (Homo sapiens) (UniProt P01106); test: Inhibition of c-Myc expression in human PC3 cells after 48 hrs by Western blot analysis
[12] = tested on: PC-3; test: Cell cycle arrest in human PC3 cells assessed as accumulation at S phase at 0.1 uM after 48 hrs by propidium iodide staining-based flow cytometric method (reference value: 26.54%); type: functional
[13] = tested on: PC-3; test: Cell cycle arrest in human PC3 cells assessed as accumulation at G2 phase at 2.5 uM after 48 hrs by propidium iodide staining-based flow cytometric method (reference value: 18.31%); type: functional
[14] = tested on: PC-3; test: Upregulation of Bax levels in human PC3 cells at 0.1 to 2.5 uM after 48 hrs by Western blot method; type: functional, cell-based
Summary of the method: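 Bax protein measured by Western blot in PC-3 cells after 48 h at 0, 0.1, 0.5 or 2.5 μM: RIPA lysis, SDS-PAGE, nitrocellulose transfer, overnight primary antibody at 4 °C, ECL detection.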

[15] = tested on: GES1; test: Cytotoxicity against human GES-1 cells assessed as inhibition of cell viability after 48 hrs by MTT assay; type: cell-based; conditions: GES1, 48 h; summary of the method: as §1
[16] = tested on: PC-3; test: Cytotoxicity against human PC3 cells assessed as inhibition of cell growth at 2.5 uM after 6 to 12 hrs by MTT assay; type: functional, cell-based
[17] = tested on: PC-3; test: Induction of apoptosis in human PC3 cells assessed as late apoptotic cells at 0.1 uM after 48 hrs by annexin V-FITC/propidium iodide staining-based flow cytometric method (reference value: 1.3%); type: functional
[18] = tested on: PC-3; test: Anticlonogenic activity against human PC3 cells at 2.5 uM after 1 week by crystal violet staining-based assay; type: functional, cell-based
Summary of the method: (§4)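 PC-3 cells seeded, grown 24 h, then given fresh medium containing a range of concentrations and treated for one week. Washed with PBS, fixed in 4% paraformaldehyde, stained with 0.1% crystal violet, imaged. Colonies counted and colony formation efficiency calculated relative to control. Three independent experiments.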

[19] = tested on: PC-3; test: Cell cycle arrest in human PC3 cells assessed as accumulation at G2 phase at 0.1 uM after 48 hrs by propidium iodide staining-based flow cytometric method (reference value: 18.31%); type: functional
[20] = tested on: PC-3; test: Cell cycle arrest in human PC3 cells assessed as accumulation at G1 phase at 0.5 uM after 48 hrs by propidium iodide staining-based flow cytometric method (reference value: 54.65%); type: functional
[21] = tested on: PC-3; test: Downregulation of beta-catenin levels in human PC3 cells after 48 hrs by Western blot method; type: functional, cell-based
Summary of the method: (§5)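 Wnt pathway proteins probed by Western blot in PC-3 cells after 48 h at 0, 0.1, 0.5 or 2.5 μM. RIPA lysis, SDS-PAGE, nitrocellulose, overnight primary antibody at 4 °C, ECL detection. Expression quantified from three independent experiments.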

[22] = biological target: Transcription factor Jun (Homo sapiens) (UniProt P05412); test: Inhibition of c-Jun phosphorylation in human PC3 cells after 48 hrs by Western blot analysis; type: cell-based; summary of the method: as §3
[23] = biological target: MAP kinase p38 (Homo sapiens) (UniProt O15264+Q15759+Q16539+P53778); test: Inhibition of p38 phosphorylation in human PC3 cells after 48 hrs by Western blot analysis; type: cell-based; summary of the method: as §3
[24] = tested on: PC-3; test: Antimigratory activity in human PC3 cells at 0.1 to 2.5 uM after 48 hrs by Hoechst 33258 staining-based transwell assay; type: functional, cell-based
Summary of the method: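 Transwell migration: upper chamber holds 10^4 PC-3 cells in medium with 1% FBS plus 0, 0.1, 0.5 or 2.5 μM compound. Lower chamber holds medium with 20% FBS as chemoattractant. After 48 h both chambers washed with PBS, stained with Hoechst 33258, and migrated cells counted by high-content imaging. Three independent experiments.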

[25] = tested on: PC-3; test: Induction of apoptosis in human PC3 cells assessed as late apoptotic cells at 0.5 uM after 48 hrs by annexin V-FITC/propidium iodide staining-based flow cytometric method (reference value: 1.3%); type: functional
[26] = tested on: PC-3; test: Downregulation of CDK4 levels in human PC3 cells after 48 hrs by Western blot method; type: functional, cell-based; summary of the method: as §2
[27] = organism: Homo sapiens; test: Inhibition of ERK phosphorylation in human PC3 cells after 48 hrs by Western blot analysis; type: cell-based; summary of the method: as §3
[28] = tested on: PC-3; test: Downregulation of TCF4 levels in human PC3 cells after 48 hrs by Western blot method; type: functional, cell-based; summary of the method: as §5
[29] = tested on: PC-3; test: Cell cycle arrest in human PC3 cells assessed as accumulation at G1 phase at 2.5 uM after 48 hrs by propidium iodide staining-based flow cytometric method (reference value: 54.65%); type: functional
[30] = tested on: PC-3; test: Cell cycle arrest in human PC3 cells assessed as accumulation at S phase at 0.5 uM after 48 hrs by propidium iodide staining-based flow cytometric method (reference value: 26.54%); type: functional
[31] = tested on: PC-3; test: Induction of apoptosis in human PC3 cells assessed as late apoptotic cells at 2.5 uM after 48 hrs by annexin V-FITC/propidium iodide staining-based flow cytometric method (reference value: 1.3%); type: functional
[32] = tested on: PC-3; test: Anticlonogenic activity against human PC3 cells assessed as colony formation efficiency at 2.5 uM after 1 week by crystal violet staining-based assay relative to control; type: functional; summary of the method: as §4
[33] = tested on: PC-3; test: Upregulation of Axin levels in human PC3 cells after 48 hrs by Western blot method; type: functional, cell-based; summary of the method: as §5
[34] = tested on: PC-3; test: Induction of apoptosis in human PC3 cells assessed as early apoptotic cells at 2.5 uM after 48 hrs by annexin V-FITC/propidium iodide staining-based flow cytometric method (reference value: 4.7%); type: functional

Sequence of Myc proto-oncogene protein (Homo sapiens) (P01106 whole entry): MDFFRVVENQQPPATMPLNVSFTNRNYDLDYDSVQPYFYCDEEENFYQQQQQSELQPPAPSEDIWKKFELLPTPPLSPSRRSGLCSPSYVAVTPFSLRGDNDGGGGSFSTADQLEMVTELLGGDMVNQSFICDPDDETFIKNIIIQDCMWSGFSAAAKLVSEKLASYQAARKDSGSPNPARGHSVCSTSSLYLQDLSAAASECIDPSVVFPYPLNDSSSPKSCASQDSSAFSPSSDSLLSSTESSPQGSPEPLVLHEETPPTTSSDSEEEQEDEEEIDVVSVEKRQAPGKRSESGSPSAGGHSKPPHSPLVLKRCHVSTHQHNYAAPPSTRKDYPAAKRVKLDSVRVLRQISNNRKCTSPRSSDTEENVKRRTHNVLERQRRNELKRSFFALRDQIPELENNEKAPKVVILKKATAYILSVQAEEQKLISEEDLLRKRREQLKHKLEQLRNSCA
Sequence of Transcription factor Jun (Homo sapiens) (P05412 whole entry): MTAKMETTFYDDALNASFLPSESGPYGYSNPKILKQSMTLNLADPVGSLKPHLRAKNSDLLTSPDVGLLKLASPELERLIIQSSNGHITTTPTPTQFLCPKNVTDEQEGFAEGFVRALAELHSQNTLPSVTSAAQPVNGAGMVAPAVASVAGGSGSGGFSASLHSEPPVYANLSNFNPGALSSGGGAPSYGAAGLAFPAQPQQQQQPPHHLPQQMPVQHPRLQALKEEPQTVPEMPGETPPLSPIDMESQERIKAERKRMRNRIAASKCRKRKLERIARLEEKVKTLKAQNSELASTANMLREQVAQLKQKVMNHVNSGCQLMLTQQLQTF

## COc1ccc(-c2coc3cc(OCCCSC(=S)N4CCN(c5ccccn5)CC4)ccc3c2=O)cc1
[1]
  IC50: 42 µM
[2]
  IC50: 38.3 µM
[3]
  IC50: 17.4 µM

## COc1ccc(-c2coc3cc(OCCCSC(=S)N4CCOCC4)ccc3c2=O)cc1
[1]
  IC50: 49.6 µM
[2]
  IC50: 34 µM
[3]
  IC50: 27.4 µM

## O=c1[nH]cc(F)c(=O)[nH]1 [FLUOROURACIL]
[1]
  IC50: 7.21 µM
[2]
  IC50: 10.3 µM
[3]
  IC50: 29.3 µM

## COc1ccc(-c2coc3cc(OCCCSC(=S)N4CCN(C(C)=O)CC4)ccc3c2=O)cc1
[1]
  IC50: 39.4 µM
[2]
  IC50: 24.7 µM
[3]
  IC50: 4.31 µM

## COc1ccc(-c2coc3cc(OCCCSC(=S)N4CCN(C)CC4)ccc3c2=O)cc1
[1]
  IC50: 21.9 µM
[2]
  IC50: 24.2 µM
[3]
  IC50: 2.21 µM

## COc1ccc(-c2coc3cc(OCCCCCBr)ccc3c2=O)cc1
[1]
  IC50: > 100 µM
[2]
  IC50: 59.1 µM
[3]
  IC50: 44.8 µM

## COc1ccc(-c2coc3cc(OCCCSC(=S)N4CCN(C(=O)OC(C)(C)C)CC4)ccc3c2=O)cc1
[4]
  Activity: 10.33%
[5]
  Activity: 6.2%
[6]
  Activity: 55.6%
[7]
  Activity: 9.1%
[8]
  Activity: Dose-dependent effect
[9]
  Activity: 5.7%
[10]
  Activity: Dose-dependent effect
[11]
  inhibition: Dose-dependent effect
[12]
  Activity: 26.75%
[1]
  IC50: 6.07 µM
[13]
  Activity: 3.66%
[14]
  Activity: inactive
[15]
  IC50: > 100 µM
[16]
  growth inhibition (GI): Active
[17]
  Activity: 1.1%
[18]
  Activity: Dose-dependent effect
[19]
  Activity: 17.3%
[20]
  Activity: 61.29%
[21]
  Activity: Dose-dependent effect
[22]
  inhibition: Dose-dependent effect
[23]
  inhibition: Dose-dependent effect
[24]
  Activity: Dose-dependent effect
[25]
  Activity: 1.3%
[26]
  Activity: Dose-dependent effect
[27]
  inhibition: Dose-dependent effect
[2]
  IC50: 3.54 µM
[28]
  Activity: Dose-dependent effect
[29]
  Activity: 83.32%
[30]
  Activity: 29.69%
[31]
  Activity: 0.9%
[32]
  Activity: 6%
[3]
  Activity: Dose-dependent effect
  IC50: 1.97 µM
[33]
  Activity: Dose-dependent effect
[34]
  Activity: 5.5%

## COc1ccc(-c2coc3cc(OCCCSC(=S)N4CCCC4)ccc3c2=O)cc1
[1]
  IC50: 40 µM
[2]
  IC50: 30.8 µM
[3]
  IC50: 19.4 µM

## COc1ccc(-c2coc3cc(OCCCSC(=S)N4CCN(Cc5ccccc5)CC4)ccc3c2=O)cc1
[1]
  IC50: 43.8 µM
[2]
  IC50: 25.3 µM
[3]
  IC50: 14.9 µM

## CCN1CCN(C(=S)SCCCOc2ccc3c(=O)c(-c4ccc(OC)cc4)coc3c2)CC1
[1]
  IC50: 54 µM
[2]
  IC50: 36.9 µM
[3]
  IC50: 7.08 µM

## COc1ccc(-c2coc3cc(O)ccc3c2=O)cc1 [FORMONONETIN]
[1]
  IC50: > 100 µM
[2]
  IC50: > 100 µM
[3]
  IC50: 57 µM

## COc1ccc(-c2coc3cc(OCCCCBr)ccc3c2=O)cc1
[1]
  IC50: 52.7 µM
[2]
  IC50: 66.3 µM
[3]
  IC50: 55.6 µM

## COc1ccc(-c2coc3cc(OCCCCSC(=S)N4CCN(C(=O)OC(C)(C)C)CC4)ccc3c2=O)cc1
[1]
  IC50: 31.3 µM
[2]
  IC50: 8.84 µM
[3]
  IC50: 4.61 µM

## COc1ccc(-c2coc3cc(OCCBr)ccc3c2=O)cc1
[1]
  IC50: > 100 µM
[2]
  IC50: 55.1 µM
[3]
  IC50: 41.9 µM

## COc1ccc(-c2coc3cc(OCCSC(=S)N4CCN(C(=O)OC(C)(C)C)CC4)ccc3c2=O)cc1
[1]
  IC50: 11.6 µM
[2]
  IC50: 4.09 µM
[3]
  IC50: 3.64 µM

## COc1ccc(-c2coc3cc(OCCCBr)ccc3c2=O)cc1
[1]
  IC50: 64.9 µM
[2]
  IC50: 39.7 µM
[3]
  IC50: 62.6 µM

Reference: ChEMBL document CHEMBL4004797, “Design and synthesis of formononetin-dithiocarbamate hybrids that inhibit growth and migration of PC-3 cells via MAPK/Wnt signaling pathways” (Eur J Med Chem, 2017)
